ChEMBL document CHEMBL3804775, “Development of a Potent, Specific CDK8 Kinase Inhibitor Which Phenocopies CDK8/19 Knockout Cells” (ACS Med Chem Lett, 2016)
≈ marks a conversion by molar mass, not a printed value. Calls of active or inactive are those of the source. No cut-off for these calls is given here.

Key:
[1] = Plasma protein binding in rat; format: ADME, cell-free; settings: read-out: PPB (converted)
[2] = Kinetic solubility in DMSO/phosphate buffered saline at pH 7.4 at 200 uM after 24 hrs by UHPLC based chemiluminescent nitrogen detection method; format: physicochemical; settings: read-out: Kinetic_solubility
CDK8/Cyclin C = CDK8/Cyclin C (Homo sapiens, UniProt P49336); experiment: Inhibition of full length human recombinant His-tagged CDK8/Cyclin C expressed in baculovirus expression system by fluorescence polarization assay
[3] = Plasma protein binding in human; format: ADME, cell-free; settings: read-out: PPB (converted)
[4] = Plasma protein binding in mouse; format: ADME, cell-free; settings: read-out: PPB (converted)
[5] = Permeability from apical to basolateral side in MDCK cells; format: ADME, cell-based, Canis lupus familiaris; settings: dog, read-out: permeability
[6] = Antiproliferative activity against human HCT116 cells after 72 hrs by Celltiter-Glo reagent based assay in presence of 10% fetal bovine serum; format: functional, cell-based; settings: HCT-116, 72 h
[7] = Antiproliferative activity against human HCT116 cells after 72 hrs by Celltiter-Glo reagent based assay in presence of 0.625% fetal bovine serum; format: functional, cell-based; settings: HCT-116, 72 h
[8] = molecular target: CDK9/cyclin T1 (Homo sapiens) (UniProt O60563+P50750); experiment: Inhibition of full length human recombinant His-tagged CDK9/Cyclin T expressed in baculovirus expression system using Cdk7/9tide as substrate at 0.1 uM by adapta assay relative to control
Summary of the method: (§1)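 Single-point kinase selectivity screen at 0.1 μM compound across a panel of 52 kinases, recorded as percent inhibition for each kinase.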

[9] = molecular target: Serine/threonine-protein kinase Nek4 (Homo sapiens) (UniProt P51957); experiment: Inhibition of full length human recombinant GST-tagged NEK4 expressed in baculovirus expression system using Ser/Thr peptide 17 substrate at 0.1 uM by Z-Lyte assay relative to control; summary of the method: as §1
[10] = molecular target: T1, Homeodomain-interacting protein kinase 4 (Homo sapiens) (UniProt Q8NE63); experiment: Inhibition of full length human recombinant N-terminal GST-tagged HIPK4 expressed in baculovirus expression system using Ser/Thr peptide 18 substrate at 0.1 uM by Z-Lyte assay relative to control
T1 sequence (whole entry): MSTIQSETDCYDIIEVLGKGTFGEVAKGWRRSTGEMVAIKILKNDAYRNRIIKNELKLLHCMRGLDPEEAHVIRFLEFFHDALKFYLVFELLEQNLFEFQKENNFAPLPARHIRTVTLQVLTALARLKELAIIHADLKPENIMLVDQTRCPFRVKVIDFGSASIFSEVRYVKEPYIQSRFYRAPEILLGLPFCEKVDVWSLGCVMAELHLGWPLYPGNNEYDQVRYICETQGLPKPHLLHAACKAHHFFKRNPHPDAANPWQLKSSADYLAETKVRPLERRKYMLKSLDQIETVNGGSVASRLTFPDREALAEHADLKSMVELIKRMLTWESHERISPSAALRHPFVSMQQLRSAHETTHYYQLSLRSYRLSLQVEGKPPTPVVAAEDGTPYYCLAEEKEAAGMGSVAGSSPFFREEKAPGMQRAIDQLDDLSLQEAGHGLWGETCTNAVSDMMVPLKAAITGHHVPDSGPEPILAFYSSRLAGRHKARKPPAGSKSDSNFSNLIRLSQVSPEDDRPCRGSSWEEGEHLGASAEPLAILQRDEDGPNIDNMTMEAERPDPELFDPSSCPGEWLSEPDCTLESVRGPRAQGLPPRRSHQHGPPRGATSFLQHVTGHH
Summary of the method: (§2)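 Single-concentration screen at 0.1 μM within a 52-kinase selectivity panel, with percent inhibition reported for each kinase.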

[11] = molecular target: PAS domain-containing serine/threonine-protein kinase (Homo sapiens) (UniProt Q96RG2); experiment: Inhibition of human recombinant GST-tagged PASK (879 to 1323 residues) expressed in baculovirus expression system at 0.1 uM relative to control; summary of the method: as §1
[12] = molecular target: Glycogen synthase kinase-3 alpha (Homo sapiens) (UniProt P49840); experiment: Inhibition of recombinant GSK3alpha (unknown origin) at 0.1 uM relative to control; summary of the method: as §2
[13] = Ratio of EC50 for antiproliferative activity against human HCT116 cells after 72 hrs by Celltiter-Glo reagent based assay to IC50 for inhibition of full length human recombinant His-tagged CDK8/Cyclin C expressed in baculovirus expression system by fluorescence polarization assay; design: species or system HCT-116
CDK9/cyclin T1 = CDK9/cyclin T1 (Homo sapiens, UniProt P50750); experiment: Inhibition of full length human recombinant His-tagged CDK9/Cyclin T expressed in baculovirus expression system using Cdk7/9tide as substrate by adapta assay
HCT-116 [14] = experiment: Antiproliferative activity against CDK8/CDK19 double knockout human HCT116 cells after 72 hrs by Celltiter-Glo reagent based assay; format: functional, cell-based
Summary of the method: (§3)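 HCT-116 CDK8 knockout and CDK8/CDK19 double knockout clones, derived from wild-type HCT-116, were incubated alongside the parent line with varying concentrations of compound. Cell viability was read at 72 h to give growth-inhibition curves.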

HCT-116 [15] = experiment: Antiproliferative activity against CDK8 knockout human HCT116 cells after 72 hrs by Celltiter-Glo reagent based assay; format: functional, cell-based; summary of the method: as §3

CDK8/Cyclin C, sequence (P49336 whole entry): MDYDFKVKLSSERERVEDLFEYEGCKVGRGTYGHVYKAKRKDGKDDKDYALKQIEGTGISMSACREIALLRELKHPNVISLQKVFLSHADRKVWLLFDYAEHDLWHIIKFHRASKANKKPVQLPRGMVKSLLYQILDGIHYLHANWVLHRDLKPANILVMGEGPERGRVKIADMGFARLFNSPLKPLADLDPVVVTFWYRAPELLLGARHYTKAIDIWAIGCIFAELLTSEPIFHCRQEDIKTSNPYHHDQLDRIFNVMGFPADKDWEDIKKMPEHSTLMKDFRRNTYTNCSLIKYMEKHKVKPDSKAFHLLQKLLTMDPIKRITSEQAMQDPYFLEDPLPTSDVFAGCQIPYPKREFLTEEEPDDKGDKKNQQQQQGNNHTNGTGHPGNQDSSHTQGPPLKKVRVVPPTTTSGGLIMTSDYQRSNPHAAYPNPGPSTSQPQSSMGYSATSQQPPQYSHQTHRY
CDK8/Cyclin C, sequence (P24863 whole entry, further chain): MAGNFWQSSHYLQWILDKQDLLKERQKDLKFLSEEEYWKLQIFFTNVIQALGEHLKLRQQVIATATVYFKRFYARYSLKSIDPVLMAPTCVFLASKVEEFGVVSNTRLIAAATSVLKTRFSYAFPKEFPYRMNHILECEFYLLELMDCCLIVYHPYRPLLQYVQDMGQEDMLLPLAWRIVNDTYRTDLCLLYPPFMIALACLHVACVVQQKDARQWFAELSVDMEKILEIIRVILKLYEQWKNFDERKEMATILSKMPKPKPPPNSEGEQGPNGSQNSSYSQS
PAS domain-containing serine/threonine-protein kinase (Homo sapiens), sequence (Q96RG2 whole entry, the tested form may be a part): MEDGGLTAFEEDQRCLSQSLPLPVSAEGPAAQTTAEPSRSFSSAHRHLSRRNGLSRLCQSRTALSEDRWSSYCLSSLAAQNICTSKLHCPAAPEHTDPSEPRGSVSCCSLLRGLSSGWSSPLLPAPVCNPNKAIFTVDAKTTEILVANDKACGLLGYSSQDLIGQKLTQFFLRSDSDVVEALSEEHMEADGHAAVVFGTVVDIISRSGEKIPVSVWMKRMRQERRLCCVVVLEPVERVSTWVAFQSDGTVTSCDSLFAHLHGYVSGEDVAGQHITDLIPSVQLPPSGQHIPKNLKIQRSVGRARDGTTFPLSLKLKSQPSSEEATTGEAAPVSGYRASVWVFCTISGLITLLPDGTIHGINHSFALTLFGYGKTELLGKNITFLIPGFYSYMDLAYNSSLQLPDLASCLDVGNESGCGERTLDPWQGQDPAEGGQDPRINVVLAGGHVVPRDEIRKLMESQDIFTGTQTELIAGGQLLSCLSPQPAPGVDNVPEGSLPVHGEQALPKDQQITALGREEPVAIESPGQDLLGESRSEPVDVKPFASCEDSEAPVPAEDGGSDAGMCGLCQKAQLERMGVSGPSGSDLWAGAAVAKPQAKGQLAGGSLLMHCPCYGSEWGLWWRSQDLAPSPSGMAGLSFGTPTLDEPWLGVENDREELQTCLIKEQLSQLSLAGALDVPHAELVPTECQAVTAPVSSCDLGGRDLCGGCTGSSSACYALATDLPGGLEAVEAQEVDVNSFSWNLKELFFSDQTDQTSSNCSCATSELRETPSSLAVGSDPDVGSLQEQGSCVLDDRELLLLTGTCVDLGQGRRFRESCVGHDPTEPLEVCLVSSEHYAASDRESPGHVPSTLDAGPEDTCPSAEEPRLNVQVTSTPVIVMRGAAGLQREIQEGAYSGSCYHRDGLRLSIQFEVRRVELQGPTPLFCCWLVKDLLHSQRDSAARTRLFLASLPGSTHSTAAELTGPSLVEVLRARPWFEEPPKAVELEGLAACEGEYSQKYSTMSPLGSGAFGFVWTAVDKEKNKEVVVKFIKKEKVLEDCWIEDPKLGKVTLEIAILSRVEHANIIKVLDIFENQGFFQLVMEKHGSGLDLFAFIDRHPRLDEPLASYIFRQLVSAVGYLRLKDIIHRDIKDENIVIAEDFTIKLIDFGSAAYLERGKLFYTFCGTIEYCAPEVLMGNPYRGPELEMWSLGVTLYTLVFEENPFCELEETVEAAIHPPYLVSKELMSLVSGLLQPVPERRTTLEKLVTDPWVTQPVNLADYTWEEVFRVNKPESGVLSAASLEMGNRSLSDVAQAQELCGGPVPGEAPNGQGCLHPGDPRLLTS
Glycogen synthase kinase-3 alpha (Homo sapiens), sequence (P49840 2-483 limits assumed): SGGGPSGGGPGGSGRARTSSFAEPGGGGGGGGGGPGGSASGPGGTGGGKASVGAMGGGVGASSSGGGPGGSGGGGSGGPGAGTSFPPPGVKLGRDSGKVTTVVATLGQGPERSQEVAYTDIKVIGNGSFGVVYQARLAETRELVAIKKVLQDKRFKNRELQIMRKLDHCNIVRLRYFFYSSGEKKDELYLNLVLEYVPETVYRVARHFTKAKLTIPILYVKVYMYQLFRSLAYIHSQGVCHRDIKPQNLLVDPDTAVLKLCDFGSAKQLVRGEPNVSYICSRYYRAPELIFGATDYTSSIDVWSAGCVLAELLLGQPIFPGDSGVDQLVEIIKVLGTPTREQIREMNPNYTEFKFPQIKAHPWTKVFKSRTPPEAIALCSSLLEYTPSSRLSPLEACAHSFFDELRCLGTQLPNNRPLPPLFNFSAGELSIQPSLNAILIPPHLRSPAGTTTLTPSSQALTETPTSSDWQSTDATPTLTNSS
Serine/threonine-protein kinase Nek4 (Homo sapiens), sequence (P51957 whole entry, looked up): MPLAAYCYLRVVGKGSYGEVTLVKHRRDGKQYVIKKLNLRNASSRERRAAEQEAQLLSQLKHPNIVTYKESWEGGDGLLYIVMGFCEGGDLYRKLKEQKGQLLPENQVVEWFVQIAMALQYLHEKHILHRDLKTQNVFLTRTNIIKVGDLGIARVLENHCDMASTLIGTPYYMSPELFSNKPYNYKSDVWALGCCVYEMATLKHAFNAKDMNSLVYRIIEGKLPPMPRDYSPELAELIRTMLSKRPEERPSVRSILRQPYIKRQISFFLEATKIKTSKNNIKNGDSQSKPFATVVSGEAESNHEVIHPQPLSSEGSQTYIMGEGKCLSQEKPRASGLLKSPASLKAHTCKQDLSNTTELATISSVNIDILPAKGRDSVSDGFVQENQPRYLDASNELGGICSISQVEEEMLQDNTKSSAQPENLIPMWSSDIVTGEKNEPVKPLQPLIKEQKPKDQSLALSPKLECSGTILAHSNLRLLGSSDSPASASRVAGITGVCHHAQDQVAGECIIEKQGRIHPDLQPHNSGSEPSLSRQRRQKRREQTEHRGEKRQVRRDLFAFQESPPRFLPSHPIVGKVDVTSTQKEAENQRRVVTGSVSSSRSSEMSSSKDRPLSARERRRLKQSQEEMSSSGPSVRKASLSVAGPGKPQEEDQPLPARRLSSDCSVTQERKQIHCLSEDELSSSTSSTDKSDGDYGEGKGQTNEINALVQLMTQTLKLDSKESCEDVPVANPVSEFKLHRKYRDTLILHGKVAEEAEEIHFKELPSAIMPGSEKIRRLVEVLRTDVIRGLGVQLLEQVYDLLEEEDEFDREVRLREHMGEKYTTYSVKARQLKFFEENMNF
CDK9/cyclin T1, sequence (O60563 whole entry): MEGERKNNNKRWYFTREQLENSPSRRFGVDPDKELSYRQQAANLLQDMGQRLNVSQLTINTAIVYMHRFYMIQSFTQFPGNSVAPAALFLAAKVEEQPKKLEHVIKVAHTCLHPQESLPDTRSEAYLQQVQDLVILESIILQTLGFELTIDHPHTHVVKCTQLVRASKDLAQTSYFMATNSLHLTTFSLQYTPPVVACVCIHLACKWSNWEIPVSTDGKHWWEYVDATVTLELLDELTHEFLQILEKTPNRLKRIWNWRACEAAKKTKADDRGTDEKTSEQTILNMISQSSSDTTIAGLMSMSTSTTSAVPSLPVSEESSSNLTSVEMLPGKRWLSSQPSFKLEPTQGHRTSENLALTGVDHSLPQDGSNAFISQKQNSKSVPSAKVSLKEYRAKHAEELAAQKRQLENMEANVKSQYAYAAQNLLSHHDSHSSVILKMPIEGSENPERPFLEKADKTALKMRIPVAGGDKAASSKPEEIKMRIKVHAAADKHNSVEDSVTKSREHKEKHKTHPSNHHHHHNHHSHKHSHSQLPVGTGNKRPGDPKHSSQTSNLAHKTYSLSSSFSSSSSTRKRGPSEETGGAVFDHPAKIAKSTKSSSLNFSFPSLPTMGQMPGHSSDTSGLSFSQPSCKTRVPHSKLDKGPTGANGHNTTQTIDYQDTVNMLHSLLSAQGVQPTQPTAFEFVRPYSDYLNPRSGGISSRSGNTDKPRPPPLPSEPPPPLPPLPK
CDK9/cyclin T1, sequence (P50750 whole entry): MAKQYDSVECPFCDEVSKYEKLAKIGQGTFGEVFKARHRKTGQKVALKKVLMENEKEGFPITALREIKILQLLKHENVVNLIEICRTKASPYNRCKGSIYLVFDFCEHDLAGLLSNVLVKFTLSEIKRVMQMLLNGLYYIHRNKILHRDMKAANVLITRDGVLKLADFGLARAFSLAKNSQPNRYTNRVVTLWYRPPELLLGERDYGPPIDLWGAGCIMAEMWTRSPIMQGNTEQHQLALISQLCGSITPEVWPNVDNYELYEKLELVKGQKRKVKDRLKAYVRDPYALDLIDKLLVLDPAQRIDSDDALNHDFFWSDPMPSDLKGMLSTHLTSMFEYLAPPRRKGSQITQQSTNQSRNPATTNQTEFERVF

SMILES | fraction unbound [1] | solubility kinetic at 24 h, 200 µM [2] [µM] | IC50 (CDK8/Cyclin C) [nM] | fraction unbound [3] | fraction unbound [4] | Papp A→B [5] [×10⁻⁶ cm/s] | other results
CC(=O)Nc1ccc(Oc2cncc3sc(C(N)=O)cc23)cc1 | 0.152 | 18 (≈ 5.89 µg/mL) | 29 | 0.09 | 0.204 | – | –
CCNC(=O)c1cc2c(Oc3ccc(Cl)cc3)cncc2s1 | – | – | 16 | – | – | – | –
NC(=O)c1cc2c(Oc3ccc(Cl)cc3)cnc(Cl)c2s1 | – | < 1 | 11 | – | – | – | –
Clc1ccc(Oc2cncc3sc(-c4nnn[nH]4)cc23)cc1 | – | – | 1.1 | – | – | 11 | EC50 [6]: > 10000 nM; EC50 [7]: > 10000 nM
O=C(NC1CC1)c1cc2c(Oc3ccc(Cl)cc3)cncc2s1 | 0.007 | – | 24 | 0.008 | 0.009 | – | –
CC(=O)c1cc2c(Oc3ccc(Cl)cc3)cncc2s1 | 0.002 | – | 32 | 0.003 | 0.003 | – | –
COC(=O)c1cc2c(Oc3ccc(Cl)cc3)cncc2s1 | – | – | 62 | – | – | – | –
N#Cc1ccc(Oc2cncc3sc(C(N)=O)cc23)cc1 | 0.127 | 8 (≈ 2.36 µg/mL) | 5.1 | 0.153 | 0.109 | – | –
NC(=O)c1ccc(Oc2cncc3sc(C(N)=O)cc23)cc1 | 0.232 | 7 (≈ 2.19 µg/mL) | 21 | 0.227 | 0.217 | – | –
N#Cc1ccc(Oc2cncc3sc(-c4nnn[nH]4)cc23)cc1 | – | – | 1 | – | – | 2.5 | EC50 [6]: > 10000 nM; EC50 [7]: > 10000 nM
FC(F)(F)Oc1ccc(Oc2cncc3sc(-c4nnn[nH]4)cc23)cc1 | – | – | 1.1 | – | – | 24 | EC50 [6]: > 10000 nM; EC50 [7]: > 10000 nM
Cc1ccc(Oc2cncc3sc(-c4nn[nH]n4)cc23)cc1 | – | – | 1.6 | – | – | 12 | EC50 [6]: > 10000 nM; EC50 [7]: > 10000 nM
NC(=O)c1ccc(-c2ccc(Oc3cncc4sc(-c5nn[nH]n5)cc34)cc2)cc1 | – | – | 3 | – | – | 1.9 | inhibition [8]: > 50%; inhibition [9]: > 80%; inhibition [10]: > 80%; inhibition [11]: > 80%; inhibition [12]: > 80%
O=C(O)c1cc2c(Oc3ccc(Cl)cc3)cncc2s1 | 0.003 | – | 2.8 | 0.002 | 0.003 | – | EC50 [6]: > 10000 nM; EC50 [7]: > 10000 nM
CNC(=O)c1cc2c(Oc3ccc(Cl)cc3)cncc2s1 | 0.01 | – | 8.2 | 0.015 | 0.023 | – | –
CNC(=O)c1cc2c(Oc3ccc(I)cc3)cncc2s1 | 0.001 | – | 5.3 | 0.002 | 0.002 | – | –
Fc1ccc(Oc2cncc3sc(-c4nnn[nH]4)cc23)cc1 | – | – | 5.5 | – | – | 9.1 | –

SMILES | fraction unbound [1] | solubility kinetic at 24 h, 200 µM [2] [µM] | IC50 (CDK8/Cyclin C) [nM] | fraction unbound [3] | fraction unbound [4] | Papp A→B [5] [×10⁻⁶ cm/s] | other results
Ic1ccc(Oc2cncc3sc(-c4nn[nH]n4)cc23)cc1 | – | – | 0.7 | – | – | 24 | inhibition [8]: > 30%; inhibition [9]: > 30%; inhibition [10]: > 80%; inhibition [11]: > 50%; inhibition [12]: > 80%
Cc1ncc(Oc2ccc(Cl)cc2)c2cc(C(N)=O)sc12 | 0.008 | 10 (≈ 3.19 µg/mL) | 8 | 0.007 | 0.012 | – | EC50 [6]: > 10000 nM; Ratio [13]: 1000; EC50 [7]: 8700 nM
NC(=O)c1cc2c(Oc3ccc(Cl)cc3)cnc(F)c2s1 | – | < 1 | 16 | – | – | – | –
NC(=O)c1cc2c(Oc3ccc(Cl)cc3)cnc(N)c2s1 | 0.023 | 5.5 (≈ 1.76 µg/mL) | 1.5 | 0.0187 | 0.041 | – | IC50 (CDK9/cyclin T1): 1100 nM; EC50 [6]: 6700 nM; Ratio [13]: 1000; EC50 [7]: 5400 nM; Activity (HCT-116 [14]): Active; Activity (HCT-116 [15]): Active
Cc1ccc(Oc2cncc3sc(C(N)=O)cc23)cc1 | 0.041 | < 1 | 6 | 0.028 | 0.039 | – | –
CN1CC[C@H](c2c(O)cc(O)c3c(=O)cc(-c4ccccc4Cl)oc23)[C@H](O)C1 [ALVOCIDIB] | – | – | – | – | – | – | EC50 [6]: 34 nM
NC(=O)c1cc2c(Oc3ccc(Cl)cc3)cncc2s1 | – | 6.3 (≈ 1.92 µg/mL) | 6.2 | – | – | – | IC50 (CDK9/cyclin T1): 2200 nM
c1ccc(Oc2cncc3sc(-c4nn[nH]n4)cc23)cc1 | – | – | 8.3 | – | – | 4.1 | –
O=C(c1cc2c(Oc3ccc(Cl)cc3)cncc2s1)C1CC1 | – | – | 59 | – | – | – | –
CN(C)C(=O)c1cc2c(Oc3ccc(Cl)cc3)cncc2s1 | – | – | 75 | – | – | – | –
CCC(=O)c1cc2c(Oc3ccc(Cl)cc3)cncc2s1 | < 0.001 | – | 29 | < 0.001 | < 0.001 | – | –
NC(=O)c1cc2c(Oc3ccc(OC(F)(F)F)cc3)cncc2s1 | 0.032 | < 1 | 12 | 0.021 | 0.028 | – | EC50 [6]: > 10000 nM; EC50 [7]: > 10000 nM
NC(=O)c1ccc(Oc2cncc3sc(-c4nnn[nH]4)cc23)cc1 | – | – | 4.4 | – | – | 0.7 | –
CC(=O)Nc1ccc(Oc2cncc3sc(-c4nnn[nH]4)cc23)cc1 | – | – | 2 | – | – | 0.8 | –
CC(C)NC(=O)c1cc2c(Oc3ccc(Cl)cc3)cncc2s1 | – | – | 100 | – | – | – | –
COc1ccc(Oc2cncc3sc(C(N)=O)cc23)cc1 | 0.06 | 10 (≈ 3 µg/mL) | 25 | 0.064 | 0.098 | – | –
